IDH1 mut inh: inhibitors of human IDH1 R132H | O75874 | IDH1 R132H reductase, diaphorase/resazurin fluorescence, 60 min | inhibition, % at 10 µM | 70,000 tested, 0.18% active; in the data active = inhibition above about 34%; inconclusive = no clear call, values can overlap the other calls; inactive = below about 11%
KDM4C inh: blocks human GASC-1 (KDM4C) demethylase activity; GST-KDM4C 2-372, H3K9me3 peptide, LANCE TR-FRET; inhibition, % at 12.5 µM; 96,000 tested, 0.15% active; AID 720574;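 active = mean replicate inhibition above about 25%, with at least 55% of replicates also reaching it, limit read from the data, passing the limit was not always enough; inconclusive = only one of those two conditions met; inactive = neither condition met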
Target sequence (Q9H3R0 2-372 limits assumed): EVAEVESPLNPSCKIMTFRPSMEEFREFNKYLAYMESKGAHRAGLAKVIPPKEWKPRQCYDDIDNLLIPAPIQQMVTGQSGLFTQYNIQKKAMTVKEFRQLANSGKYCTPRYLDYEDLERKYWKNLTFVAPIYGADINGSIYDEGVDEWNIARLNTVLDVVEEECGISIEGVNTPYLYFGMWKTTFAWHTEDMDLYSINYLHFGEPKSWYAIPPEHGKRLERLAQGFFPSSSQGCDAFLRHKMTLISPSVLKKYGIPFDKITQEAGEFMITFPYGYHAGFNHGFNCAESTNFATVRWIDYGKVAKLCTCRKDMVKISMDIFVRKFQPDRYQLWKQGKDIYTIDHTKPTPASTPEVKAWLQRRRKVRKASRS
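System: N-terminal GST-fused human GASC-1 (KDM4C) fragment, residues 2-372; amount: enzyme final amount 10 nM; incubation: reaction 30 min RT, detection step 1 h RT; medium: HEPES buffer, pH 7.5, plus ascorbate; technique: LANCE TR-FRET, Eu antibody, ULight-streptavidin, EDTA, ex 340 nm, em 618/671 nm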
T cruzi growth-1: T. cruzi proliferation inhibition; T. cruzi beta-gal in NIH3T3, GalScreen luminescence, 90 h; inhibition, % at 8.34 µM; 77,000 tested, 5.9% active; AID 624255;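 active = mean inhibition above about 93%, with at least 55% of replicates each passing it, limit read from the data, passing the limit was not always enough; inconclusive = only one of those two conditions holds; inactive = neither condition holds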
T cruzi growth-2: blocks T. cruzi growth in NIH3T3 host cells. 5,600 tested, 72% active. AID 651739. shares compounds with T cruzi growth-1. inhibition, % at 8.35 µM. T. cruzi beta-gal in NIH3T3, GalScreen luminescence, 90 h;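 active = mean replicate inhibition above about 95% and at least 55% of replicates individually reaching it, limit read from the data; inconclusive = only one of the two criteria is met; inactive = neither criterion is met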
T cruzi growth-3: blocks T. cruzi growth in NIH3T3 host cells; T. cruzi beta-gal in NIH3T3, GalScreen luminescence, 90 h; 5,600 tested, 21% active; inhibition, % at 2.09 µM; shares compounds with T cruzi growth-1;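 active = mean inhibition above about 95%, with at least 55% of replicates also reaching it, limit read from the data; inconclusive = meets just one of the two conditions; inactive = meets neither condition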
3T3 cytotox: NIH/3T3 (mouse) viability loss; AID 651742; 5,600 tested, 14% active; shares compounds with T cruzi growth-1; NIH/3T3 viability, CellTiter-Glo ATP luminescence, 90 h; cytotoxicity (signal decrease), % at 8.35 µM;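 active = mean signal decrease across replicates above about 35% based on untreated-well scatter, with enough replicates individually passing, limit read from the data; inconclusive = no rule stated though some were filed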
3T3 cytotox 2: NIH/3T3 (mouse) viability loss | shares compounds with T cruzi growth-1 | NIH/3T3 viability, CellTiter-Glo ATP luminescence, 90 h | inhibition, % at 24.9 µM | 5,600 tested, 56% active;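 active = mean loss of cell viability signal at or above a set limit, and enough replicates individually reaching it; inconclusive = meets only the mean limit or only the replicate share; inactive = meets neither condition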
A number is an active result; 0 = inactive; ? = inconclusive; - = no result given. Many of the other results were omitted from the sample, so hits are more common in it than they were.

SMILES	IDH1 mut inh	KDM4C inh	T cruzi growth-1	T cruzi growth-2	T cruzi growth-3	3T3 cytotox	3T3 cytotox 2
C[C@H]1CN([C@@H](C)CO)S(=O)(=O)c2ccc(C3=CCCCC3)cc2O[C@H]1CN(C)C(=O)C1CCCCC1	-	0	123	104	0	0	107
CO[C@@H](CN(C)S(=O)(=O)c1ccc(Cl)cc1)[C@H](C)CN(Cc1ccccc1Cl)[C@@H](C)CO	0	0	0	-	-	-	-
C[C@@H]1CCCCO[C@@H](CN(C)Cc2ccc3c(c2)OCO3)[C@@H](C)CN([C@H](C)CO)C(=O)c2cc(NC(=O)Nc3ccc(F)cc3)ccc2O1	0	0	97	114	0	0	0
Cc1cccc(-c2ccc([C@@H]3[C@@H](CO)N4CCCCN(CCC(F)(F)F)C[C@@H]34)cc2)c1	-	0	0	-	-	-	-
CNC[C@H]1OCc2cnnn2CCCC(=O)N([C@@H](C)CO)C[C@H]1C	-	0	120	0	0	0	0
C[C@@H]1CN([C@@H](C)CO)C(=O)c2cc(NC(=O)CCCN(C)C)ccc2O[C@H]1CN(C)C(=O)NC1CCCCC1	0	0	0	-	-	-	-
COc1cccc(-c2ccc3c(c2)[C@H]2[C@H](CCN2S(=O)(=O)c2cn(C)cn2)[C@H](CO)N3)c1	-	0	0	-	-	-	-
O=C(CCCN1C(=O)c2ccccc2C1=O)Nc1ccc(Br)cc1F	0	-	-	-	-	-	-
CC(C)NC(=O)Nc1cccc2c1O[C@@H](CN(C)C(=O)NC1CCCCC1)[C@@H](C)CN([C@H](C)CO)C2=O	-	0	0	-	-	-	-
C[C@H]1CCCCO[C@H](CN(C)Cc2ccc(C(F)(F)F)cc2)[C@@H](C)CN([C@@H](C)CO)C(=O)c2cc(NC(=O)Nc3ccc4c(c3)OCO4)ccc2O1	-	0	0	-	-	-	-
C[C@@H]1CCCCO[C@H](CN(C)Cc2ccc(C(=O)Nc3ccccc3N)cc2)[C@@H](C)CN([C@H](C)CO)C(=O)c2cc(NS(=O)(=O)c3cn(C)cn3)ccc2O1	-	0	0	-	-	-	-
Cc1cc(=O)[nH]c(SCCOc2ccc(C(=O)c3ccccc3)cc2)n1	0	-	-	-	-	-	-
C[C@@H]1CN([C@H](C)CO)S(=O)(=O)c2ccc(C3=CCCC3)cc2O[C@H]1CN(C)C(=O)C1CCC1	0	0	111	0	0	0	24
O=C(C[C@@H]1CC[C@@H]2[C@H](COC[C@H](O)CN2Cc2nccs2)O1)NCc1ccc(Oc2ccccc2)cc1	-	0	-	-	-	-	-
C[C@@H]1CN([C@H](C)CO)C(=O)c2cc(NC(=O)Nc3ccc(F)cc3)ccc2O[C@@H](C)CCCCO[C@@H]1CN(C)Cc1ccc2c(c1)OCO2	-	0	0	-	-	-	-
CCCC#Cc1ccc([C@H]2[C@@H](CO)N3CCCCN(Cc4cccnc4)C[C@H]23)cc1	-	0	?	108.2	0	0	102.4
C[C@H]1CN([C@@H](C)CO)C(=O)Cc2cc(NC(=O)Nc3cccc4ccccc34)ccc2O[C@@H]1CN(C)Cc1ccc(-c2ccccc2)cc1	0	0	102	109	107	0	0
COc1ccc(-c2ccc3c(c2)[C@@H]2[C@@H](CCN2C(=O)Cc2cccnc2)[C@H](CO)N3C)cc1	-	0	0	-	-	-	-
Cc1ccc(S(=O)(=O)N(C)C[C@@H]2Oc3cc(C#Cc4ccccc4)ccc3S(=O)(=O)N([C@@H](C)CO)C[C@@H]2C)cc1	0	0	-	-	-	-	-
O=C(CCCCCCC(=O)Nc1ccccc1O)N/N=C/[C@@H](O)[C@H](O)[C@H](O)CO	0	-	-	-	-	-	-
Cc1ccc(S(=O)(=O)Nc2ccc3c(c2)C(=O)N([C@H](C)CO)C[C@@H](C)[C@H](CN(C)S(=O)(=O)c2ccccc2)OCCCC[C@H](C)O3)cc1	-	0	104.7	107.6	0	0	0
CC(C)CC(=O)c1c(O)cc(O)cc1OC1OC(COC(=O)c2cc(O)c(O)c(O)c2)C(O)C(O)C1O (stereo not given)	0	-	-	-	-	-	-
O=C(C[C@@H]1CC[C@H]2[C@@H](COC[C@@H](O)CN2Cc2nccs2)O1)NCc1ccc(Oc2ccccc2)cc1	-	0	-	-	-	-	-
CC(C)C#Cc1ccc([C@H]2[C@@H](CO)N3CCCCN(S(=O)(=O)Cc4ccccc4)C[C@@H]23)cc1	-	0	109	108	0	0	0
O=C(c1ccccc1F)N1CC[C@@H]2[C@H](CO)Nc3ccc(C#Cc4ccc(F)cc4)cc3[C@@H]21	-	0	0	-	-	-	-
SMILES	IDH1 mut inh	KDM4C inh	T cruzi growth-1	T cruzi growth-2	T cruzi growth-3	3T3 cytotox	3T3 cytotox 2
C[C@@H]1CN([C@H](C)CO)S(=O)(=O)c2ccc(C#CCN(C)C)cc2O[C@H]1CN(C)C(=O)C1CC1	-	0	89.5	?	0	0	0
C[C@@H]1CN([C@@H](C)CO)S(=O)(=O)c2ccc(C#Cc3cccc(F)c3)cc2O[C@@H]1CN(C)S(=O)(=O)c1cn(C)cn1	0	0	0	-	-	-	-
COc1ccc(C(=O)CC2(O)C(=O)N(Cc3ccccc3)c3ccc(Br)cc32)cc1[N+](=O)[O-] (stereo not given)	0	-	-	-	-	-	-
CCCC#Cc1ccc2c(c1)O[C@H](CN(C)S(=O)(=O)c1cccc(F)c1)[C@H](C)CN([C@@H](C)CO)S2(=O)=O	0	0	124	96	99	43	76
C[C@H](CO)N1C[C@H](C)[C@@H](CN(C)C(=O)Nc2ccc(C(F)(F)F)cc2)OCCCC[C@H](C)Oc2ccc(NC(=O)NC3CCCCC3)cc2C1=O	-	0	113	105	105	0	0
C[C@@H]1CN([C@@H](C)CO)C(=O)c2cc(C3=CCCC3)cnc2O[C@H]1CN(C)Cc1ccccc1C(=O)O	-	0	0	-	-	-	-
CC(C)Oc1cccc(-c2cc(C(=O)NCc3ccco3)c3ccccc3n2)c1	0	-	-	-	-	-	-
COc1ccc(S(=O)(=O)N(C)C[C@H]2OCCCC[C@@H](C)Oc3ccc(NC(=O)NC4CCCCC4)cc3C(=O)N([C@@H](C)CO)C[C@@H]2C)cc1	-	0	96	0	0	0	0
CCS(=O)(=O)N1CC2(CN(Cc3cccc(Cl)c3)[C@@H](CO)c3c2c2ccc(OC)cc2n3C)C1	-	0	-	-	-	-	-
O=C(C[C@@H]1C[C@@H]2c3cc(NC(=O)c4ccc5c(c4)OCO5)ccc3O[C@@H]2[C@@H](CO)O1)NCc1cc(F)ccc1F	0	0	99	0	0	0	0
CCCNC(=O)N1[C@H](CNC(C)=O)[C@@H](c2ccc(-c3ccccc3)cc2)[C@@H]1CO	-	0	109.7	0	0	0	0
CC(C)C#Cc1ccc([C@@H]2[C@@H](CO)N(C(=O)C3CCC3)[C@H]2C#N)cc1	-	0	100	100	0	0	31
Cc1ccc(S(=O)(=O)Nc2ccc3c(c2)C(=O)N([C@H](C)CO)C[C@@H](C)[C@@H](CN(C)C(=O)NC2CCCCC2)OCCCC[C@@H](C)O3)cc1	-	0	0	-	-	-	-
O=C(C[C@@H]1C[C@@H]2c3cc(NS(=O)(=O)c4ccccc4)ccc3O[C@@H]2[C@@H](CO)O1)N1CCOCC1	0	0	0	-	-	-	-
C[C@@H]1CN([C@H](C)CO)C(=O)c2cccc(NC(=O)CCCCCC(=O)Nc3ccccc3N)c2O[C@@H]1CN(C)S(=O)(=O)c1cccs1	-	0	-	-	-	-	-
C[C@@H]1CCCCO[C@H](CN(C)Cc2ccccc2)[C@H](C)CN([C@@H](C)CO)C(=O)c2cc(N(C)C)ccc2O1	0	0	0	-	-	-	-
C[C@@H]1CN([C@H](C)CO)C(=O)c2cccc(NC(=O)Nc3ccc(C(F)(F)F)cc3)c2O[C@H]1CN(C)Cc1ccc(Cl)c(Cl)c1	-	0	?	98.9	108.1	0	104.8

Screening results from PubChem BioAssay.
